Laboratory results taken from ChEMBL document CHEMBL4043264, “Design, synthesis, X-ray studies, and biological evaluation of novel macrocyclic HIV-1 protease inhibitors involving the P1'-P2' ligands” (Bioorg Med Chem Lett, 2017).

Columns and labels:
[1] = test system: Human immunodeficiency virus 1; test: Anti-viral activity against HIV-1 LAI infected in human MT2 cells assessed as reduction in p24 Gag protein production; type: functional, cell-based; conditions: Human immunodeficiency virus 1, M:B_Lai
[2] = Inhibition of HIV-1 protease using fluorogenic substrate by fluorescence assay; design: species or system Human immunodeficiency virus 1
[3] = test system: Human immunodeficiency virus 1; test: Antiviral activity against HIV-1 harboring protease I50V mutant; type: functional
[4] = Inhibition of wild-type HIV-1 protease; design: species or system Human immunodeficiency virus 1
[5] = test system: Human immunodeficiency virus 1; test: Antiviral activity against darunavir-resistant HIV1 harboring protease L10I/[…]K20R/L24I/V32I/M36I/M46L/L63P/V82A/L89M mutant infected in human MT4 cells assessed as reduction in p24 Gag protein production; type: functional, cell-based; conditions: Human immunodeficiency virus 1, MT4
Outline: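 MT-4 cells (1×10^4) infected with 50 TCID₅₀ of wild-type HIV-1 NL4-3 or the DRV-resistant variant HIV-1 DRV^R P20 (protease L10I/I15V/K20R/L24I/V32I/M36I/M46L/L63P/V82A/L89M). Cells then cultured with various concentrations of each protease inhibitor. IC50 determined from p24 assay. Each assay run in triplicate. Values are means of three independent experiments, with fold-change relative to wild type.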

[6] = Ratio of IC50 for darunavir-resistant HIV1 harboring protease L10I/I15V/K20R/L24I/V32I/M36I/M46L/L63P/V82A/L89M mutant infected in human MT4 cells to IC50 for wild type HIV1 NL4-3 infected in human MT4 cells; type: functional
[7] = test system: Human immunodeficiency virus 1; test: Antiviral activity against wild type HIV-1 NL4-3 infected in human MT4 cells assessed as reduction in p24 Gag protein production; type: functional, cell-based; conditions: Human immunodeficiency virus 1, NL4-3, MT4

## COc1ccc2c(c1)OCC/C=C\CN1C(=O)CC[C@@H]1CN(C[C@@H](O)[C@H](Cc1ccccc1)NC(=O)O[C@H]1CO[C@H]3OCC[C@H]31)S2(=O)=O
[1]
  IC50: 22 nM
[2]
  Ki: 13.2 nM

## COc1ccc2c(c1)COCCCCCCCCN(C[C@@H](O)[C@H](Cc1ccccc1)NC(=O)O[C@H]1CO[C@H]3OCC[C@H]31)S2(=O)=O
[1]
  IC50: 31 nM
[2]
  Ki: 0.062 nM

## COc1ccc2c(c1)OCCCCCCN(S(C)(=O)=O)CCN(C[C@@H](O)[C@H](Cc1ccccc1)NC(=O)O[C@H]1CO[C@H]3OCC[C@H]31)S2(=O)=O
[2]
  Ki: 13.3 nM

## COc1ccc2c(c1)COC/C=C/CCCCCN(C[C@@H](O)[C@H](Cc1ccccc1)NC(=O)O[C@H]1CO[C@H]3OCC[C@H]31)S2(=O)=O
[2]
  Ki: 0.55 nM

## COc1ccc2c(c1)COC/C=C/CCCCN(C[C@@H](O)[C@H](Cc1ccccc1)NC(=O)O[C@H]1CO[C@H]3OCC[C@H]31)S2(=O)=O
[1]
  IC50: 46 nM
[2]
  Ki: 0.015 nM

## CC(C)CN(C[C@@H](O)[C@H](Cc1ccccc1)NC(=O)O[C@H]1CO[C@H]2OCC[C@H]21)S(=O)(=O)c1ccc(N)cc1
[3]
  IC50: 1.6 nM

## COc1ccc2c(c1)COC/C=C\CCCCCN(C[C@@H](O)[C@H](Cc1ccccc1)NC(=O)O[C@H]1CO[C@H]3OCC[C@H]31)S2(=O)=O
[2]
  Ki: 0.64 nM

## COc1ccc2c(c1)COC/C=C\CCCCN(C[C@@H](O)[C@H](Cc1ccccc1)NC(=O)O[C@H]1CO[C@H]3OCC[C@H]31)S2(=O)=O
[1]
  IC50: 54 nM
[2]
  Ki: 0.029 nM

## COc1ccc2c(c1)OCCCCCN1C(=O)CC[C@@H]1CN(C[C@@H](O)[C@H](Cc1ccccc1)NC(=O)O[C@H]1CO[C@H]3OCC[C@H]31)S2(=O)=O
[1]
  IC50: 122 nM
[2]
  Ki: 0.46 nM

## COc1ccc(S(=O)(=O)N(CC(C)C)C[C@@H](O)[C@H](Cc2ccccc2)NC(=O)O[C@H]2CO[C@H]3OCC[C@H]32)cc1
[3]
  IC50: 1.2 nM
[4]
  Ki: 0.014 nM

## Nc1ccc2c(c1)COCCCCCCCN(C[C@@H](O)[C@H](Cc1ccccc1)NC(=O)O[C@H]1CO[C@H]3OCC[C@H]31)S2(=O)=O
[1]
  IC50: 2 nM
[2]
  Ki: 0.014 nM
[5]
  IC50: 20 nM
[6]
  Ratio IC50: 13
[7]
  IC50: 1.5 nM

## COc1ccc2c(c1)OCC/C=C/CN1C(=O)CC[C@@H]1CN(C[C@@H](O)[C@H](Cc1ccccc1)NC(=O)O[C@H]1CO[C@H]3OCC[C@H]31)S2(=O)=O
[1]
  IC50: 176 nM
[2]
  Ki: 0.47 nM

## COc1ccc2c(c1)OCCCCCCOCCN(C[C@@H](O)[C@H](Cc1ccccc1)NC(=O)O[C@H]1CO[C@H]3OCC[C@H]31)S2(=O)=O
[1]
  IC50: > 1000 nM
[2]
  Ki: 9.85 nM

## COc1ccc2c(c1)COCCCCCCCN(C[C@@H](O)[C@H](Cc1ccccc1)NC(=O)O[C@H]1CO[C@H]3OCC[C@H]31)S2(=O)=O
[1]
  IC50: 5.3 nM
[2]
  Ki: 0.062 nM
[5]
  IC50: 240 nM
[6]
  Ratio IC50: 67
[7]
  IC50: 3.6 nM

## COc1ccc2c(c1)OCCCCCN1C(=O)CC[C@H]1CN(C[C@@H](O)[C@H](Cc1ccccc1)NC(=O)O[C@H]1CO[C@H]3OCC[C@H]31)S2(=O)=O
[1]
  IC50: > 1000 nM
[2]
  Ki: 27 nM

## COc1ccc2c(c1)OCCCCCOCCN(C[C@@H](O)[C@H](Cc1ccccc1)NC(=O)O[C@H]1CO[C@H]3OCC[C@H]31)S2(=O)=O
[2]
  Ki: 4.21 nM

## COc1ccc2c(c1)OCCCCCN(S(C)(=O)=O)CCN(C[C@@H](O)[C@H](Cc1ccccc1)NC(=O)O[C@H]1CO[C@H]3OCC[C@H]31)S2(=O)=O
[2]
  Ki: 33.3 nM
